Results taken from ChEMBL document CHEMBL1128228, “2,3-Dihydro-1-benzofuran-5-ols as analogues of alpha-tocopherol that inhibit in vitro and ex vivo lipid autoxidation and protect mice against central nervous system trauma” (J Med Chem, 1995).
The source made the active and inactive calls. No cut-off for these calls is given here.

Columns and labels:
[1] = Superoxyl radical (O2) scavenging reaction rate constant in competition with nitro-blue tetrazolium of superoxyl radicals formed by xanthine oxidase in the presence of xanthine; format: functional
Mus musculus [2] = experiment: Ex vivo inhibition of mouse brain lipid autoxidation after 1 hr by 20 umol/kg subcutaneous administration; format: functional; settings: sc
How it was run: (§1)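 Male CD1 mice (30 g, five per group) were given 20 μmol/kg sc or saline and killed 1 h later. Brains were frozen in liquid N2, stored at -80 °C, then homogenized 1/19 w/v in ice-cold water. Homogenate (10 mg tissue) was incubated in 20 mM KH2PO4 pH 7.3 with 0.14 M KCl (final) at 37 °C for 30 min. Unincubated samples gave basal TBARS.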

Mus musculus [3] = species on record: Mus musculus; experiment: Percentage number of paraparetic mice 1 hr after concussive head injury; format: functional
How it was run: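 Mice were dosed 12 mg/kg sc 30 min before concussive head injury, a blow of measured severity. At 1 h a blinded string test counted mice unable to raise their hind limbs onto a horizontal string as paraparetic. Groups had 20–25 mice and were compared with saline by χ-square.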

Mus musculus [4] = experiment: Mouse brain drug concentration after 1 hr of 20 umol/kg subcutaneous administration; format: functional, organism-based
How it was run: (§2)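 Mouse brain homogenates taken 1 h after 20 μmol/kg sc were diluted in methanol containing 2% ascorbic acid and centrifuged. Supernatant was run on a C8 column with isocratic 0.1 M phosphate/50–75% methanol. Detection was electrochemical at 0.6 V. Results are nmol/g, mean ± SD, five mice per group.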

Rattus norvegicus [5] = species on record: Rattus norvegicus; experiment: In vitro inhibition of lipid autoxidation (TBARS formation) of rat brain homogenate; format: functional
How it was run: (§3)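 Rat brain homogenate was incubated at 37 °C for 30 min, and TBARS formation was measured. The value is the concentration giving 50% inhibition, as mean ± SD with the number of experiments given.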

Mus musculus [6] = experiment: Ex vivo inhibition of mouse brain lipid autoxidation after 1 hr by 20 umol/kg subcutaneous administration; no inhibition; format: functional, organism-based; how it was run: as §1
Mus musculus [7] = experiment: Ex vivo inhibition of mouse brain lipid autoxidation after 1 hr by 1 umol/kg subcutaneous administration; format: functional; settings: sc
Rattus norvegicus [8] = species on record: Rattus norvegicus; experiment: In vitro lipid autoxidation (TBARS formation) in rat brain homogenate; no inhibition; format: functional; how it was run: as §3
[9] = O2 scavenging reaction rate constant for competition with nitro-blue tetrazolium of superoxyl radicals formed by xanthine oxidase in the presence of xanthine;No reaction; format: functional
Mus musculus [10] = experiment: […] fter 1 hr by 20 umol/kg subcutaneous administration; format: functional, organism-based; how it was run: as §2

## Cc1c(C)c2c(c(C)c1O)C(CN1CCN(CCO)CC1)C(C)(C)O2 (stereo not drawn)
[1]
  Rate constant: 90000 M⁻¹ s⁻¹
Mus musculus [2]
  inhibition in vivo at 20 µmol/kg: 57%
Mus musculus [3]
  Paraparetic mice: 40%
Mus musculus [4]
  Concentration: 6.5 nM/g
Rattus norvegicus [5]; Rattus norvegicus, Brain
  IC50: 0.5 µM

## Cc1c(C)c2c(c(C)c1O)C(CN(C)C)C(C)(C)O2 (stereo not drawn)
Mus musculus [6]
  inhibition: inactive
[1]
  Rate constant: 150000 M⁻¹ s⁻¹
Rattus norvegicus [5]; Rattus norvegicus, Brain
  IC50: 0.7 µM

## Cc1c(C)c2c(c(C)c1O)C(CN1CCN(c3ncccn3)CC1)C(C)(C)O2 (stereo not drawn)
Mus musculus [2]
  inhibition in vivo at 20 µmol/kg: 29%
Mus musculus [4]
  Concentration: 0.8 nM/g
Rattus norvegicus [5]; Rattus norvegicus, Brain
  IC50: 0.4 µM

## Cc1c(C)c2c(c(C)c1O)C(CN1CCN(Cc3ccccc3)CC1)C(C)(C)O2 (stereo not drawn)
[1]
  Rate constant: 20000 M⁻¹ s⁻¹
Mus musculus [2]
  inhibition in vivo at 20 µmol/kg: 24%
Mus musculus [4]
  Concentration: 1.6 nM/g
Rattus norvegicus [5]; Rattus norvegicus, Brain
  IC50: 0.3 µM

## Cc1c(C)c2c(c(C)c1O)CC[C@@](C)(CCC[C@H](C)CCC[C@H](C)CCCC(C)C)O2 [ALPHA-TOCOPHEROL]
Rattus norvegicus [5]; Rattus norvegicus, Brain
  IC50: 14 µM

## Cc1c(C)c2c(c(C)c1O)C(CN1CCN(CCOCCO)CC1)C(C)(C)O2 (stereo not drawn)
Mus musculus [6]
  inhibition: inactive
[1]
  Rate constant: 85000 M⁻¹ s⁻¹
Mus musculus [3]
  Paraparetic mice: 60%
Mus musculus [4]
  Concentration: 1.2 nM/g
Rattus norvegicus [5]; Rattus norvegicus, Brain
  IC50: 1.2 µM

## COC(=O)C1c2c(C)c(O)c(C)c(C)c2OC1(C)C (stereo not drawn)
Rattus norvegicus [5]; Rattus norvegicus, Brain
  IC50: 3.2 µM

## Cc1c(C)c2c(c(C)c1O)C(C(=O)O)C(C)(C)O2 (stereo not drawn)
[1]
  Rate constant: 67000 M⁻¹ s⁻¹
Rattus norvegicus [5]; Rattus norvegicus, Brain
  IC50: 27 µM

## Cc1c(C)c2c(c(C)c1O)C(C(=O)N1CCN(CCO)CC1)C(C)(C)O2 (stereo not drawn)
[1]
  Rate constant: 43000 M⁻¹ s⁻¹
Rattus norvegicus [5]; Rattus norvegicus, Brain
  IC50: 19 µM

## Cc1c(C)c2c(c(C)c1O)C(CO)C(C)(C)O2 (stereo not drawn)
[1]
  Rate constant: 140000 M⁻¹ s⁻¹
Rattus norvegicus [5]; Rattus norvegicus, Brain
  IC50: 2.6 µM

## Cc1c(C)c2c(c(C)c1O)CCC(C)(CCN(C)C)O2 (stereo not drawn)
[1]
  Rate constant: 27000 M⁻¹ s⁻¹
Mus musculus [2]
  inhibition in vivo at 20 µmol/kg: 16%
Rattus norvegicus [5]; Rattus norvegicus, Brain
  IC50: 0.7 µM

## Cc1c(C)c2c(c(C)c1O)C(C(=O)N1CCN(C)CC1)C(C)(C)O2 (stereo not drawn)
[1]
  Rate constant: 83000 M⁻¹ s⁻¹
Rattus norvegicus [5]; Rattus norvegicus, Brain
  IC50: 12 µM

## Cc1c(C)c2c(c(C)c1O)C(CN1CCN(C)CC1)C(C)(C)O2 (stereo not drawn)
Mus musculus [2]
  inhibition in vivo at 20 µmol/kg: 63%
Mus musculus [3]
  Paraparetic mice: 30%
Mus musculus [4]
  Concentration: 7.5 nM/g
Rattus norvegicus [5]
  IC50: 0.4 µM
Rattus norvegicus [5]; Rattus norvegicus, Brain
  IC50: 0.45 µM

## Cc1c(C)c2c(c(C)c1O)C(CNC(C)C)C(C)(C)O2 (stereo not drawn)
Mus musculus [7]
  inhibition in vivo at 1 µmol/kg: 37%
[1]
  Rate constant: 330000 M⁻¹ s⁻¹
Rattus norvegicus [5]; Rattus norvegicus, Brain
  IC50: 1.4 µM

## CC(=O)OCCN1CCN(CC2c3c(C)c(OC(C)=O)c(C)c(C)c3OC2(C)C)CC1 (stereo not drawn)
Rattus norvegicus [8]
  IC50: Not Active
[9]
  Rate constant: inactive
Mus musculus [2]
  inhibition in vivo at 20 µmol/kg: 35%
Mus musculus [10]
  Concentration: 5.7 nM/g

## Cc1c(C)c2c(c(C)c1O)C(C[N+](C)(C)C)C(C)(C)O2 (stereo not drawn)
[1]
  Rate constant: 49000 M⁻¹ s⁻¹
Rattus norvegicus [5]; Rattus norvegicus, Brain
  IC50: 3.6 µM

## Cc1c(C)c2c(c(C)c1O)C(CN1CCCCC1)C(C)(C)O2 (stereo not drawn)
Mus musculus [7]
  inhibition in vivo at 1 µmol/kg: 50%
[1]
  Rate constant: 90000 M⁻¹ s⁻¹
Rattus norvegicus [5]; Rattus norvegicus, Brain
  IC50: 0.4 µM

## Cc1c(C)c2c(c(C)c1O)C(C(=O)OCCN1CCN(C)CC1)C(C)(C)O2 (stereo not drawn)
Mus musculus [2]
  inhibition in vivo at 20 µmol/kg: 10%
Rattus norvegicus [5]; Rattus norvegicus, Brain
  IC50: 3.9 µM

## Cc1c(C)c2c(c(C)c1O)CCC(C)(CC[N+](C)(C)C)O2.Cc1ccc(S(=O)(=O)[O-])cc1 (stereo not drawn)
[1]
  Rate constant: 24000 M⁻¹ s⁻¹
Mus musculus [3]
  Paraparetic mice: 40%
Rattus norvegicus [5]; Rattus norvegicus, Brain
  IC50: 2 µM

## CC(=O)Oc1c(C)c(C)c2c(c1C)C(CN1CCN(C)CC1)C(C)(C)O2 (stereo not drawn)
Rattus norvegicus [8]
  IC50: Not Active
Mus musculus [2]
  inhibition in vivo at 20 µmol/kg: 57%
Mus musculus [10]
  Concentration: 7.2 nM/g
